Beta2AR agonist: activates human beta-2 adrenergic receptor causing internalization. P07550. Am2.2-beta2AR cells, FAP receptor internalization, flow cytometry. response, % (test concentration not listed). 340,000 compounds, 0.43% hits. AID 504454;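 active = response above a set limit, near 3 SD of response in nonfluorescent compounds, cut at about 42% in these data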
CXCR6 inh: blocks human CXCR6 beta-arrestin recruitment. 360,000 compounds, 0.36% hits. O00574. AID 602244. CHO-K1 PathHunter CXCR6 beta-arrestin, luminescence. inhibition, % at 20 µM; in the data active = inhibition above about 34%, passing the limit was not always enough;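 note: antagonist mode with CXCL16 agonist at 10 nM final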
PfGluPho inh: PfG6PD (Plasmodium falciparum) enzyme inhibition; inhibition, % at 20 µM; 350,000 compounds, 0.78% hits; PfGluPho enzyme, NADPH resazurin-diaphorase fluorescence; AID 504690;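 active = inhibition reaching at least a set limit at 20 µM in the primary screen, cut at about 59% in these data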
APJ antagonist: APJ receptor antagonism; CHO-K1 APJ beta-arrestin complementation, luminescence; AID 2521; 330,000 compounds, 0.32% hits; inhibition, % at 20 µM; P35414;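 active = inhibition above about 40% at 20 µM, limit read from the data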;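 note: cells challenged with 10 nM apelin-13 agonist together with compound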
APJ agonist: activates the human apelin receptor APJ | P35414 | CHO-K1 APJ PathHunter beta-arrestin, luminescence; 0% DMSO wells, 100% apelin | activation, % at 20 µM | 330,000 compounds, 0.11% hits | AID 2520;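 active = activation more than six SD over the plate average, tested at 20 µM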
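system = engineered CHO-K1 APJ arrestin reporter cells | input = 1000 cells per well | timing = overnight seeding, 90 min compound at 25 °C, 1 h detection | measured by = enzyme-fragment complementation luminescence | read-out = beta-arrestin recruitment to APJ as agonist activity, luminescent signal | control set = negative DMSO alone, positive Apelin-13 at 10 nM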
CCR6 antag: blocks CCL20-driven beta-arrestin recruitment at human CCR6. 340,000 compounds, 0.49% hits. CHO-K1 CCR6 PathHunter beta-arrestin, luminescence, CCL20-stimulated. P51684. AID 493098. inhibition, % at 20 µM;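 active = compounds whose inhibition of the agonist-driven luminescence signal at 20 µM reaches about 50%, limit read from the data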;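 note: cells stimulated with CCL20 at 14 nM final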
Target sequence (P51684 whole entry, looked up): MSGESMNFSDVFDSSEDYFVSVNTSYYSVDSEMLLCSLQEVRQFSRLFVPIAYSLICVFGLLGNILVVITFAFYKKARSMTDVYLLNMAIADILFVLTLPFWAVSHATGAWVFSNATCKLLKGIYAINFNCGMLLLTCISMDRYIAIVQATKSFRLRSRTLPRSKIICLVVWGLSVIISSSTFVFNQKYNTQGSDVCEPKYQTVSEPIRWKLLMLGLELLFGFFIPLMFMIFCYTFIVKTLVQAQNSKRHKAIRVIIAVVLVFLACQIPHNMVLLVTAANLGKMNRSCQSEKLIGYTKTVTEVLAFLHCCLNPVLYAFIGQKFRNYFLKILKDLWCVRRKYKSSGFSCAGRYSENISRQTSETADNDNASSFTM
Beta2AR ag CP1: agonists of human beta-2 adrenergic receptor | shares compounds with Beta2AR agonist | AID 540358 | 1,100 compounds, 25% hits | percent response (surface receptor), % at 10 µM | Am2.2-beta2AR cells, FAP surface receptor, flow cytometry; stronger effect = lower value;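 active = surface receptor percent response at or below 58%, roughly 3 SD from nonfluorescent compounds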
FAP fluor counter: fluorescence artifact in beta-2AR agonist FAP counterscreen; 1,100 tested, under 10 active; shares compounds with Beta2AR agonist; calls only at 10 µM; Am2.2 cells, FAP fluorogen flow cytometry; stronger effect = lower value;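 active = percent response below a set limit in fluorescence channel 1 and below 50% in channel 8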
Large screens that a line does not name were inactive (follow-up assays come after a bar, where shown). Hits are enriched below; roughly 1.7% of the tested compounds scored in any of these assays.

CC(C)CCSc1cc(NCCO)c([N+](=O)[O-])c2nonc12	none
CSCC[C@H](NC(=O)c1cccs1)C(=O)N1CCC2(CC1)NCCc1[nH]cnc12	none
CCCCC(=O)Nc1ccc(S(=O)(=O)N2CCCCC2c2cccnc2)cc1 (stereo unspecified)	Beta2AR agonist 128.8 | Beta2AR ag CP1 26.7 | FAP fluor counter inactive
CC1=C(C(=O)N2CCOCC2)CC(CC(=O)NCc2cccs2)C(=O)N1CCC1=CCCCC1 (stereo unspecified)	none (no result: Beta2AR agonist, APJ antagonist, APJ agonist, CCR6 antag)
Cc1ccc(Cn2nc(C)c(NC(=O)CSc3nc4c(c(C(F)(F)F)n3)CCc3ccccc3-4)c2C)cc1	Beta2AR agonist 46.0 (no result: APJ antagonist, APJ agonist) | Beta2AR ag CP1 inactive | FAP fluor counter inactive
CCOc1ccc(CN(C)c2nc(-c3cccnc3)nc3ccccc23)cc1OC	none | Beta2AR ag CP1 inactive | FAP fluor counter inactive
CCOc1ccc(S(=O)(=O)N2CCC(C(=O)Nc3cc(S(C)(=O)=O)ccc3Cl)CC2)cc1	none
COc1ccc(C)cc1S(=O)(=O)N(C)CC(=O)N1CCN(c2ccccc2)CC1	none | Beta2AR ag CP1 inactive | FAP fluor counter inactive
COc1ccc(CCC(=O)Nc2ccc(S(=O)(=O)N3CCOCC3)cc2)cc1OC	none (no result: Beta2AR agonist, APJ antagonist, APJ agonist, CCR6 antag)
C=CCn1c(CCNC(=O)c2cccs2)nnc1SCC(=O)c1cccc([N+](=O)[O-])c1	Beta2AR agonist 106.5 | Beta2AR ag CP1 9.3 | FAP fluor counter inactive
CC(C)[C@H](NC(=O)C1CCN(S(=O)(=O)c2ccccc2)CC1)C(=O)NCc1ccc(F)cc1	none
Cc1ccc(OC(=O)CN2C(=O)c3ccccc3C2=O)cc1C	none
COc1cccc(CNC(=O)C(C)n2ccc3cc(S(=O)(=O)N4CCCC4)ccc32)c1 (stereo unspecified)	none
CCOc1ccc(NC(=O)CSC2=NN3CCCC(=O)N=C3S2)cc1	none
O=C1C2C(C(=O)N1/N=C/c1cc([N+](=O)[O-])c(O)cc1O)C1C=CC2C12CC2 (stereo unspecified)	none
CC(=O)Nc1ccc(S(=O)(=O)NCCc2csc(-c3cccnc3)n2)cc1	Beta2AR agonist 83.0 | Beta2AR ag CP1 13.4 | FAP fluor counter inactive
COc1cccc(CNC(=O)C(C)n2ccc3cc(S(=O)(=O)N4CCCCCC4)ccc32)c1 (stereo unspecified)	Beta2AR agonist 46.6 | Beta2AR ag CP1 inactive | FAP fluor counter inactive
OCCN1CCN(CC(O)COc2ccc(C34CC5CC(CC(C5)C3)C4)cc2)CC1 (stereo unspecified)	Beta2AR agonist 60.6 | Beta2AR ag CP1 inactive | FAP fluor counter inactive
CCn1c(SCC(=O)N2CCCC2)nnc1-c1ccc(N)cc1	Beta2AR agonist 86.0 | Beta2AR ag CP1 6.8 | FAP fluor counter inactive
COc1ccc2[nH]c(C)c(CN3CCCCC3)c(=O)c2c1	none
CCn1c(N)c(C(=O)NCc2cccnc2)sc1=S	none
Cc1ccc(NC(=O)CCCn2nc(C)c3c(C)n(-c4ccccc4)nc3c2=O)c(Cl)c1	none
O=C1CN(C(=O)COC(=O)c2cc(S(=O)(=O)N3CCOCC3)ccc2Cl)c2ccccc2N1	Beta2AR agonist 42.3 | Beta2AR ag CP1 inactive | FAP fluor counter inactive
O=S1(=O)c2ccccc2N=NN1Cc1ccc(Cl)c(Cl)c1	none (no result: Beta2AR agonist, CXCR6 inh, PfGluPho inh, CCR6 antag)
CN(CC(=O)Nc1cccc(F)c1)C(=O)CN1C(=O)NC2(CCCC2)C1=O	none
O=C(N/N=C/c1ccc(Cl)cc1Cl)c1cccc(N2CCCC2=O)c1	none
O=C(CNC(=O)c1cccs1)c1ccc([N+](=O)[O-])cc1	none
N/C(=N\OC(=O)c1ccc2ccccc2c1)c1ccncc1	none
CCN1C[C@@H]2[C@@H]3C(=O)N(C)C(=O)[C@@H]3[C@](C)(C(=O)OC)N2C1=NC	none (no result: APJ antagonist, APJ agonist)
CC(=O)c1ccc(S(=O)(=O)N2CCN(C(C)C(=O)N(C)Cc3ccccc3)CC2)cc1 (stereo unspecified)	none
COc1ccc(CN(C)C(=O)Cn2cnc3c(NCc4ccccc4)ncnc32)cc1OC	none (no result: APJ antagonist, APJ agonist)

From PubChem
